Results from ChEMBL document CHEMBL1212793, “Bortezomib inhibits hepatitis B virus replication in transgenic mice” (Antimicrob Agents Chemother, 2010).
Calls of active or inactive are those of the source. The calls are words filed in the database; no cut-off is given here.

Assays:
Mus musculus [1] = test: Toxicity in HBV infected 1.3.32 transgenic mouse liver assessed as serum alanine aminotransferase level at 5 mg/kg, iv after 24 hrs; type: organism-based; parameters: dose 5 mg/kg, route intravenous; details: in vivo
In short: (§1)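 Serum ALT was read spectrophotometrically with Infinity ALT reagent against enzyme standards. Mice were HBV 1.3.32 transgenic males, 8–12 weeks, HBeAg-matched, with 3–4 per group. They received a single i.v. injection in 0.9% NaCl/mannitol: 1 mg/kg sampled at 1, 2, 3 or 6 days, or 0.2, 1 or 5 mg/kg sampled at 24 h. Controls got diluent only.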

Hepatitis B virus [2] = test: Antiviral activity against HBV infected in 1.3.32 transgenic mouse assessed as serum HBeAg level at 5 mg/kg, iv single dose after 24 hrs by ELISA; type: functional
In short: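 Serum HBeAg and HBsAg were measured by ELISA in HBV 1.3.32 transgenic mice (male, 8-12 wk) after one i.v. dose in 0.9% NaCl/mannitol. Values are relative to control mice given diluent. 3-4 mice per group; mean ± SEM; Student's t test.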

Hepatitis B virus [3] = details: 5 mg/kg
Mus musculus [4] = test: Toxicity in 1.3.32 transgenic mouse liver assessed as serum alanine aminotransferase level at 1 mg/kg, iv after 2 days; type: organism-based; parameters: dose 1 mg/kg, route intravenous; details: in vivo, 48 h; in short: as §1
Hepatitis B virus [5] = details: Liver, 1 mg/kg
Hepatitis B virus [6] = details: 0.2 mg/kg
Mus musculus [7] = test: Toxicity in HBV infected 1.3.32 transgenic mouse assessed as labored breathing, hunched posture at 5 mg/kg, iv after 24 hrs; type: organism-based; parameters: dose 5 mg/kg, route intravenous; details: in vivo
Mus musculus [8] = test: Toxicity in HBV infected 1.3.32 transgenic mouse liver assessed as hepatitis at 1 mg/kg, iv single dose after 6 days by rotine […] method; type: organism-based; parameters: dose 1 mg/kg, route intravenous; details: in vivo, 144 h
In short: (§2)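 Male HBV 1.3.32 transgenic mice, 8–12 weeks, HBeAg-matched. Each got a single i.v. dose in saline/mannitol: 1 mg/kg examined at day 1, 2 or 6, or 0.2, 1.0 or 5.0 mg/kg examined at 24 h. Diluent-only animals served as controls. Livers from representative mice were fixed in zinc-buffered formalin, embedded in paraffin and stained with H&E for pathology.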

Mus musculus [9] = test: Toxicity in HBV infected 1.3.32 transgenic mouse liver assessed as hepatitis at 0.2 mg/kg, iv single dose after 24 hrs by rotine […] method; type: organism-based; parameters: dose 0.2 mg/kg, route intravenous; details: in vivo; in short: as §2
Mus musculus [10] = test: Toxicity in HBV infected 1.3.32 transgenic mouse liver assessed as hepatitis at 1 mg/kg, iv single dose after 2 days by rotine […] method; type: organism-based; parameters: dose 1 mg/kg, route intravenous; details: in vivo, 48 h; in short: as §2
Mus musculus [11] = test: Toxicity in HBV infected 1.3.32 transgenic mouse liver assessed as hepatitis at 5 mg/kg, iv single dose after 24 hrs by rotine […] method; type: organism-based; parameters: dose 5 mg/kg, route intravenous; details: in vivo; in short: as §2
Hepatitis B virus [12] = details: 1 mg/kg
Hepatitis B virus [13] = details: 1 mg/kg; remark: listed apart in the source
Mus musculus [14] = test: Toxicity in HBV infected 1.3.32 transgenic mouse liver assessed as hepatitis at 1 mg/kg, iv single dose after 1 day by rotine […] method; type: organism-based; parameters: dose 1 mg/kg, route intravenous; details: in vivo, 24 h; in short: as §2
Hepatitis B virus [15] = details: 1 mg/kg; remark: listed apart in the source
Mus musculus [16] = test: Toxicity in 1.3.32 transgenic mouse assessed as serum alanine aminotransferase level liver at 1 mg/kg, iv after 6 days […]; type: organism-based; parameters: dose 1 mg/kg, route intravenous; details: in vivo, 144 h
Mus musculus [17] = test: Toxicity in HBV infected 1.3.32 transgenic mouse assessed as stress, ruffled fur at 5 mg/kg, iv after 24 hrs; type: organism-based; parameters: dose 5 mg/kg, route intravenous; details: in vivo
Hepatitis B virus [18] = details: Liver, 1 mg/kg; remark: listed apart in the source

CC(C)C[C@H](NC(=O)[C@H](Cc1ccccc1)NC(=O)c1cnccn1)B(O)O [BORTEZOMIB]
Activity (Mus musculus [1]): Toxic | Activity (Hepatitis B virus [2]): 50% | inhibition (Hepatitis B virus [3]): Active | Activity (Mus musculus [4]): Toxic | inhibition (Hepatitis B virus [5]): Active | inhibition (Hepatitis B virus [6]): inactive | Activity (Mus musculus [7]): Toxic | Activity (Mus musculus [8]): Non-toxic | Activity (Mus musculus [9]): Non-toxic | Activity (Mus musculus [10]): Non-toxic | Activity (Mus musculus [11]): Non-toxic | inhibition (Hepatitis B virus [12]): inactive | inhibition (Hepatitis B virus [13]): Active | Activity (Mus musculus [14]): Non-toxic | inhibition (Hepatitis B virus [15]): Active | Activity (Mus musculus [16]): Non-toxic | Activity (Mus musculus [17]): Toxic | inhibition (Hepatitis B virus [18]): Active
